The values below come from ChEMBL document CHEMBL1130011, “Chemical and biological studies on a series of novel (trans-(1R,2R)-, trans-(1S,2S)-, and cis-1,2-diaminocyclohexane)platinum(IV) carboxylate complexes” (J Med Chem, 1997).

Common to all, as to assay type: functional, organism-based
Experiment [1] relates to Mus musculus. Put plainly: Antitumor activity against L1210/0 leukemia cells in mice at the optimal dose of 75 mg/kg/injection (median survival time of [treated mice/control mice]). The method in brief:
(§1)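 Male B6D2F1 (C57BL/6 × DBA/2) mice were inoculated ip with 1 × 10^5 leukemia cells on day 0. Drug was given ip on days 1, 5 and 9, prepared in water or 0.9% NaCl and administered immediately, over a dose range of 0.5–200 mg/kg/injection. Animals were monitored daily. %T/C = median survival of treated × 100/median survival of controls. Cures were mice alive at day 60.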

The test system of experiment [2] is Mus musculus. Put plainly: Antitumor activity against L1210/cisplatin leukemia cells in mice at the optimal dose of 75 mg/kg/injection (median survival time of [treated mice/control mice]). The procedure, abridged: as §1
Experiment [3] concerns Mus musculus. Put plainly: Antitumor activity against L1210/cisplatin leukemia cells in mice at the optimal dose of 5 mg/kg/injection (median survival time of [treated mice/control mice]). The method in brief:
as §1

The test system of experiment [4] is Mus musculus. Put plainly: Antitumor activity against L1210/0 leukemia cells in mice at the optimal dose of 5 mg/kg/injection (median survival time of [treated mice/control mice]). The procedure, abridged:
as §1

In experiment [5] the test system is Mus musculus. Put plainly: Antitumor activity against M5076 reticulosarcoma grown subcutaneously in mice at the optimal dose of 5 mg/kg/injection. The method in brief:
(§2)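 Male B6D2F1 (C57BL/6 × DBA/2) mice received 1 × 10^7 M5076 cells sc on day 0. Drug was given ip on days 5, 9, 13 and 17, prepared in water or 0.9% NaCl and given immediately, over a dose range of 0.5–200 mg/kg/injection. Animals were monitored daily. Results are expressed as %T/C (median survival ratio × 100) or as tumor growth delay.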

Experiment [6] deals with Mus musculus. Put plainly: Antitumor activity against L1210/0 leukemia cells in mice at the optimal dose of 200 mg/kg/injection (median survival time of [treated mice/control mice]). The procedure, abridged:
as §1

The test system of experiment [7] is Mus musculus. Put plainly: Antitumor activity against L1210/0 leukemia cells in mice at the optimal dose of 100 mg/kg/injection (median survival time of [treated mice/control mice]). The method in brief:
as §1

Experiment [8] deals with Mus musculus. Put plainly: Antitumor activity against L1210/cisplatin leukemia cells in mice at the optimal dose of 50 mg/kg/injection (median survival time of [treated mice/control mice]). The method in brief: as §1
Experiment [9] deals with Mus musculus. Put plainly: Antitumor activity against M5076 reticulosarcoma grown subcutaneously in mice at the optimal dose of 100 mg/kg/injection. The procedure, abridged:
as §2

For experiment [10], the system named is Mus musculus. Put plainly: Antitumor activity against L1210/cisplatin leukemia cells in mice at the optimal dose of 200 mg/kg/injection (median survival time of [treated mice/control mice]). The procedure, abridged:
as §1

The test system of experiment [11] is Mus musculus. Put plainly: Antitumor activity against M5076 reticulosarcoma grown subcutaneously in mice at the optimal dose of 200 mg/kg/injection. The method in brief: as §2
Experiment [12] deals with Mus musculus. Put plainly: Antitumor activity against L1210/0 leukemia cells in mice at the optimal dose of 50 mg/kg/injection (median survival time of [treated mice/control mice]). The procedure, abridged: as §1
Experiment [13] relates to Mus musculus. Put plainly: Antitumor activity against L1210/cisplatin leukemia cells in mice at the optimal dose of 100 mg/kg/injection (median survival time of [treated mice/control mice]). The procedure, abridged: as §1
Experiment [14] relates to Mus musculus. Put plainly: Antitumor activity against L1210/0 leukemia cells in mice at the optimal dose of 25 mg/kg/injection (median survival time of [treated mice/control mice]). The method in brief:
as §1

Experiment [15] concerns Mus musculus. Put plainly: Antitumor activity against L1210/cisplatin leukemia cells in mice at the optimal dose of 25 mg/kg/injection (median survival time of [treated mice/control mice]). The method in brief: as §1

For orientation: T/C means the ratio of treated to control. Regarding CARBOPLATIN, the T/C in experiment [1] came to 147%; in [2] it was 111%. On to CISPLATIN, for which the T/C was 100% in experiment [3] and 300% in [4]. In experiment [5], this substance gave a Tumor growth delay of 16.3 days. “Platinum IV (cis-1,2-diaminecyclohexyl)-trans-(acetate)2 (1,1-cyclobutanedicarboxylate)”: the T/C in experiment [6] turned out to be 112%. “Platinum IV (cis-1,2-diaminecyclohexyl)-trans-(acetate)2 (malonate)” gave a T/C in experiment [6] of 206%. Substance “Platinum IV (cis-1,2-diaminecyclohexyl)-trans-(acetate)2 (oxalate)” gave a T/C in experiment [7] of 159%. Substance “Platinum IV (trans-(1R,2R)-diaminecyclohexyl) (acetate)4” gave a T/C in experiment [6] of 206%. For “Platinum IV (trans-(1R,2R)-diaminecyclohexyl)-trans-(acetate)2”, the figures for the T/C in [8] and in [7] were 144% and 265%, respectively. Also, the Tumor growth delay in [9] turned out to be 19.5 days. Regarding “Platinum IV (trans-(1R,2R)-diaminecyclohexyl)-trans-(acetate)2 (1,1-cyclobutanedicarboxylate)”, the T/C came out at 100% in [10] and 112% in [6]. In experiment [11], this substance gave a Tumor growth delay of 15.8 days.

In the case of “Platinum IV (trans-(1R,2R)-diaminecyclohexyl)-trans-(acetate)2 (cyclobutanecarboxylate)2”, the T/C was determined as 157% in [8] and 206% in [7]. Take “Platinum IV (trans-(1R,2R)-diaminecyclohexyl)-trans-(acetate)2 (methylmalonate)”: the T/C turned out to be 93% in [10] and 147% in experiment [6]. The substance also came in with a Tumor growth delay in experiment [11] of 21.3 days. “Platinum IV (trans-(1R,2R)-diaminecyclohexyl)-trans-(acetate)2 (oxalate)” showed a T/C in [12] of 171%. For “Platinum IV (trans-(1R,2R)-diaminecyclohexyl)-trans-(trifluoroacetate)2 (1,1-cyclobutanedicarboxylate)”, the T/C amounted to 205% in experiment [13] and 253% in [6]. In the case of “Platinum IV (trans-(1R,2R)-diaminecyclohexyl)-trans-(trifluoroacetate)2 (acetate)4”, the values for the T/C in experiment [14] and in [15] were 218% and 148%, respectively. In the case of “Platinum IV (trans-(1R,2R)-diaminecyclohexyl)-trans-(trifluoroacetate)2 (oxalate)”, the T/C is over 700% in experiment [12] and 176% in experiment [8]. In the case of “Platinum IV (trans-(1S,2S)-diaminecyclohexyl) (acetate)4”, the T/C in experiment [6] came out at 194%. In [12], “Platinum IV (trans-(1S,2S)-diaminecyclohexyl)-trans-(acetate)2 (cyclobutanecarboxylate)2” came in with a T/C of 182%.

With “Platinum IV (trans-(1S,2S)-diaminecyclohexyl)-trans-(acetate)2 (oxalate)”, in experiment [12], the T/C is 135%. Consider [Pt(O2CCH3)4(dach)]dach, for which the T/C in experiment [6] came to 182%.
